Key:
DU-145 = assay: Antiproliferative activity against docetaxel-sensitive human DU145 cells after 3 days by WST-1 assay; format: functional, cell-based; conditions: DU-145, 72 h
Summary of the method: (§1)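 Cells grown at 37 °C, 5% CO2: PC-3 and LNCaP in RPMI-1640, DU145 in EMEM, each with 10% FBS and 1% penicillin/streptomycin. Plated at 3,200 cells/well and exposed to a range of doses for 3 days, with DMSO vehicle control. WST-1 reagent was then added for 3 h at 37 °C and absorbance read at 430 nm. IC50 is the mean of at least triplicate runs.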

[1] = Antiproliferative activity against human PC3/DTX cells after 3 days by WST-1 assay; format: functional, cell-based; conditions: 72 h
Summary of the method: (§2)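 Docetaxel-resistant lines were derived from DU145 or PC-3 over one year by stepwise-increasing docetaxel, starting at the parental IC50. Cells were kept continuously in docetaxel, with medium changed every 2–3 days. For the assay, cells were plated at 3,200/well and treated with a dose range for 3 days against DMSO vehicle. WST-1 was added for 3 h at 37 °C and absorbance read at 430 nm. IC50 is the mean of at least triplicates.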

PC-3 [2] = assay: Antiproliferative activity against docetaxel-sensitive human PC3 cells after 3 days by WST-1 assay; format: functional, cell-based; conditions: PC-3, 72 h; summary of the method: as §1
LNCaP = assay: Antiproliferative activity against docetaxel-sensitive human LNCAP cells after 3 days by WST-1 assay; format: functional, cell-based; conditions: 72 h; summary of the method: as §1
[3] = Antiproliferative activity against human DU145/DTX cells after 3 days by WST-1 assay; format: functional, cell-based; conditions: DU-145, 72 h; summary of the method: as §2
[4] = Resistance index, ratio of IC50 for human DU145/DTX cells to IC50 for docetaxel-sensitive human DU145 cells; format: functional
[5] = Resistance index, ratio of IC50 for human PC3/DTX cells to IC50 for docetaxel-sensitive human PC3 cells; format: functional
PC-3 [6] = assay: Antiproliferative activity against human PC3 cells after 72 hrs by methylene blue staining based assay; format: functional, cell-based; conditions: PC-3, 72 h

## C/C1=C/C=C/C(=O)O[C@@H](CO)C/C(C)=C/COCC/C=C/C(=O)C1
DU-145
  IC50: > 30 µM
[1]
  IC50: > 30 µM
PC-3 [2]
  IC50: > 30 µM
LNCaP
  IC50: > 30 µM
[3]
  IC50: > 30 µM

## C/C1=C/C=C/C(=O)O[C@@H](C=O)C/C(C)=C/COCC/C=C/C(=O)C1
[4]
  Ratio IC50: 1.5
DU-145
  IC50: 5.41 µM
[1]
  IC50: 4.41 µM
PC-3 [2]
  IC50: 5.27 µM
LNCaP
  IC50: 3.22 µM
[3]
  IC50: 8.03 µM
[5]
  Ratio IC50: 0.8

## CC(=O)O[C@@]12CO[C@@H]1C[C@H](O)[C@@]1(C)C(=O)[C@H](O)C3=C(C)[C@@H](OC(=O)[C@H](O)[C@@H](NC(=O)OC(C)(C)C)c4ccccc4)C[C@@](O)([C@@H](OC(=O)c4ccccc4)[C@H]21)C3(C)C [DOCETAXEL ANHYDROUS]
[4]
  Ratio IC50: 7150
DU-145
  IC50: 0.0012 µM
[1]
  IC50: 2.34 µM
PC-3 [2]
  IC50: 0.0019 µM
LNCaP
  IC50: 0.0002 µM
[3]
  IC50: 8.58 µM
[5]
  Ratio IC50: 1232

## COc1ccc(COC[C@H]2C/C(C)=C/COCC/C=C/C(=O)C/C(C)=C\C=C\C(=O)O2)cc1
[4]
  Ratio IC50: 1
DU-145
  IC50: 3.16 µM
[1]
  IC50: 3.77 µM
PC-3 [2]
  IC50: 6.31 µM
LNCaP
  IC50: 2.85 µM
[3]
  IC50: 3.2 µM
[5]
  Ratio IC50: 0.6

## COc1ccc(COC[C@@H]2C/C(C)=C/COCC/C=C/C(=O)C/C(C)=C\C=C\C(=O)O2)cc1
[4]
  Ratio IC50: >2.2
DU-145
  IC50: 9.21 µM
[1]
  IC50: > 20 µM
PC-3 [2]
  IC50: 7.66 µM
LNCaP
  IC50: 8.27 µM
[3]
  IC50: > 20 µM
[5]
  Ratio IC50: >2.6

## C=C1C[C@H]2C/C=C/C(=O)C/C(C)=C\C=C\C(=O)OC(C=O)C/C(C)=C/[C@@H](C1)O2 (stereo not given in full)
PC-3 [6]
  IC50: 0.75 µM

## C/C1=C/C=C/C(=O)O[C@H](CO)C/C(C)=C/COCC/C=C/C(=O)C1
PC-3 [6]
  IC50: 3.05 µM
[4]
  Ratio IC50: 0.8
DU-145
  IC50: 17.8 µM
[1]
  IC50: 14.4 µM
PC-3 [2]
  IC50: 16.1 µM
LNCaP
  IC50: 19.3 µM
[3]
  IC50: 14.1 µM
[5]
  Ratio IC50: 0.9

## C/C1=C/C=C/C(=O)O[C@H](C=O)C/C(C)=C/COCC/C=C/C(=O)C1
PC-3 [6]
  IC50: 4.02 µM
[4]
  Ratio IC50: 1.3
DU-145
  IC50: 11.6 µM
[1]
  IC50: 15.4 µM
PC-3 [2]
  IC50: 11.9 µM
LNCaP
  IC50: 13.5 µM
[3]
  IC50: 15.3 µM
[5]
  Ratio IC50: 1.3
